CYP2C9 activ: activators of human CYP2C9; AID 1024; activation factor at 5 µM; P11712; 1.4% of 96,000 active; recombinant CYP2C9, luciferin-H conversion, luminescence; active compounds read high; factor 1 = untreated enzyme, 0 = blocked;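 active means activation factor of 2 or more for CYP2C9 at a 5 µM dose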
Ecoli WT expand: blocks growth of wild type E. coli BW25113. AID 710. growth inhibition, % at 100 µM. 0.15% of 98,000 active. OD600 absorbance;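 active means growth inhibition above about 50% at one test dose, limit read from the data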;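 further: growth measured after 20 h incubation at 37 °C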
CYP2C19 inhib: human CYP2C19 inhibition; 21% of 96,000 active; P33261; inhibition, % at 5 µM; AID 778; CYP2C19 Supersomes, luciferin-H EGE luminescence, 30 min;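 active means CYP2C19 inhibition above a set limit at 5 µM in the primary screen, cut at about 50% in these data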
Target sequence (P33261 whole entry, looked up): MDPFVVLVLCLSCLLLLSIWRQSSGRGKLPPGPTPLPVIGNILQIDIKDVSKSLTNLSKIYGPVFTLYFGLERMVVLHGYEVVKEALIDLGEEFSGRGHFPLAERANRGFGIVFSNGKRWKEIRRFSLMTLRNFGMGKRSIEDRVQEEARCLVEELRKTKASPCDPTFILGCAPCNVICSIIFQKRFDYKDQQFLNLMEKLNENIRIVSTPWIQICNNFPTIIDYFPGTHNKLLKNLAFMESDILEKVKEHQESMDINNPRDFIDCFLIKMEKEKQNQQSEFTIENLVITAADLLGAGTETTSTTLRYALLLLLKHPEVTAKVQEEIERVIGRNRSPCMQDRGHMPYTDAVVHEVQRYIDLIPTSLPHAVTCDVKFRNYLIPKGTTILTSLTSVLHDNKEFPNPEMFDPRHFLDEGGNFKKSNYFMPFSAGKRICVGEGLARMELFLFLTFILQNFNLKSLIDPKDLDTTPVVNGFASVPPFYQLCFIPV
CYP2C9 inhib: blocks human cytochrome P450 2C9; P11712; CYP2C9 Supersomes, luciferin-H conversion, luminescence; inhibition, % at 5 µM; 20% of 96,000 active;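 active means blocking of liver enzyme CYP2C9 beyond about 50% at 5 µM, limit read from the data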
CYP2C19 activ: increases human CYP2C19 enzyme activity | activation factor at 5 µM | recombinant CYP2C19, luciferin-H EGE luminescence; active compounds read high; 0 = fully inhibited enzyme, 1 = untreated enzyme | 96,000 tested, under 10 active;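 active means activation factor of at least 2 at 5 µM in the primary screen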
tolC growth inh: blocks growth of E. coli BW25113 tolC mutant; OD615; growth inhibition, % at 10 µM (by protocol); 2.2% of 65,000 active; AID 573;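 active means growth inhibition at or above a cutoff equal to the mean over every tested compound plus 3 SD, cut at about 60% in these data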;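 further: growth measured after 20 h incubation at 37 °C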
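System: E. coli ΔtolC::kan strain BW25113; Buffer or medium: LB broth supplemented with 50 µg/mL kanamycin; Compound: 10 µM final, single dose; Incubation: bacterial growth with compound for 20 h at 37 °C; Signal: A615 absorbance measurement; Evaluation: growth inhibition in percent.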
Large screens that a line does not name were inactive. Shown are actives, neighbours in structure and some others; about 29% of the full set was active somewhere.

CCOC(=O)c1ccccc1NC(=O)c1ccc(F)cc1	none (no result: tolC growth inh)
COc1cccc(NC(=O)CNC(=O)c2cccs2)c1	none
COc1ccc(CCNC(=O)C2CCCN(Cc3nc(-c4ccccc4C)oc3C)C2)cc1OC (stereo unspecified)	none
CCOC(=O)CN(C#N)c1nc(C)cc(C)n1	none (no result: tolC growth inh)
CCOc1ccccc1C(=O)NC(C(=O)OCC(=O)Nc1nnc(-c2ccccc2)o1)C(C)C (stereo unspecified)	tolC growth inh 87
CC(=O)c1ccc(NC(=O)c2ccc3nc(-c4ccco4)c(-c4ccco4)nc3c2)cc1	none (no result: tolC growth inh)
Cc1ccc(N2CCCCn3c2nc2c3c(=O)[nH]c(=O)n2C)cc1	none
CN1CCCC(OC(=O)CCCC(=O)OC2CCCN(C)C2)C1 (stereo unspecified)	none
COc1ccccc1NC(=O)c1ccc(Cl)c(S(=O)(=O)N2CCOCC2)c1	CYP2C9 inhib 51
COC(=O)c1cccc(-n2nnnc2SCC(=O)Nc2cc(C)on2)c1	CYP2C19 inhib 51, CYP2C9 inhib 52
Cc1ccc(Cl)cc1N1CCN(S(=O)(=O)c2ccc3c(c2)OCCO3)CC1	CYP2C9 inhib 80
O=C(c1ccco1)N(Cc1ccc([N+](=O)[O-])cc1)c1ccc(Cl)cc1	CYP2C9 inhib 94.4 (no result: tolC growth inh)
CCOc1ccccc1NC(=O)CSc1nccn1-c1ccccc1	CYP2C9 activ 2.4, CYP2C19 inhib 67.1
O=C(CCn1[nH]c(=O)c2ccccc2c1=O)OC1CCCCC1	CYP2C19 inhib 81
Cc1ccccc1-n1c(C)nnc1SCc1nc2ccccc2s1	CYP2C19 inhib 75.7
CCN(CC)CCNCc1ccc(-c2ccc(Cl)cc2)o1	none
CCN(CC)S(=O)(=O)c1ccc2c(c1)nc(SCc1nc3ccsc3c(=O)[nH]1)n2CC	CYP2C9 inhib 69
FC(F)Oc1ccc(NC(=S)NCc2ccccc2)cc1Cl	CYP2C9 activ 2.2, CYP2C19 inhib 50.0 (no result: tolC growth inh)
COc1ccc(-c2nc3ccccc3c(=O)o2)cc1OC	none (no result: tolC growth inh)
CC(C(=O)OCn1nnc2ccccc2c1=O)N1C(=O)c2ccccc2C1=O (stereo unspecified)	none
O=C(Cc1cccc2ccccc12)NNC(=O)c1cccs1	none (no result: tolC growth inh)
O=C(Oc1c(CN2CCOCC2)cc(Cl)c2cccnc12)c1ccc(F)cc1	CYP2C9 inhib 62
COc1ccccc1NC(=O)C1=C(C)NC(=O)NC1c1cccc(OC)c1OC (stereo unspecified)	none
Cc1cc(C)n(-c2cc(C)c(C)cc2Br)n1	none
Cc1ccc(Nc2c([N+](=O)[O-])c(=O)n(C)c3ccccc23)cc1C	CYP2C19 inhib 64 (no result: tolC growth inh)
Cc1cc(C(=O)NC(C)C)on1	none
COc1ccc(S(=O)(=O)Nc2ccc3c(c2)OCO3)cc1C	CYP2C19 inhib 99 (no result: tolC growth inh)
CCOC(=O)CC(=O)CSc1ncnc2c1cnn2-c1ccccc1	none
Cn1c(=O)c(-c2ccccc2)nn2c3ccccc3nc12	CYP2C19 inhib 62, CYP2C9 inhib 74
COc1ccccc1N1CCN(CC(=O)c2c(C)[nH]c3ccccc23)CC1	CYP2C19 inhib 87
COc1ccc(S(=O)(=O)N2CCN(c3cccc(C)c3C)CC2)cc1	CYP2C19 inhib 97, CYP2C9 inhib 88
COc1ccc(-c2ccc(C#N)c(SCC(=O)Nc3sc4c(c3C#N)CCC4)n2)cc1	none (no result: tolC growth inh)
CCOc1c(Cl)cc(CNCC(C)C)cc1OC	CYP2C19 inhib 71 (no result: tolC growth inh)
O=S(=O)(c1ccc2ccccc2c1)N1CCN(S(=O)(=O)N2CCCCC2)CC1	none (no result: tolC growth inh)
O=C(CSc1nnc(-c2cnccn2)n1Cc1ccco1)Nc1ccc(Br)cc1	CYP2C9 inhib 59
Cc1cc(NCc2ccccc2)nc(-c2ccccc2O)n1	CYP2C9 inhib 65
O=C(OCC(=O)N1CCc2ccccc21)c1ccc(Cl)nc1	none (no result: tolC growth inh)
O=C(OCC(=O)N1CCN(c2ccccc2)CC1)c1ccc2ccccc2n1	CYP2C9 activ 2.3 (no result: tolC growth inh)
Cc1oc(-c2ccccc2F)nc1CN1CCC(C(=O)NC2CC2)CC1	none
COc1ccc(N=C2S/C(=C\c3cc(C)n(C)c3C)C(=O)N2C)cc1	CYP2C19 inhib 50.8, CYP2C9 inhib 55.0 (no result: tolC growth inh)
CCOCCCn1c(SCC(=O)Nc2ccc(C(N)=O)cc2)nc2ccccc2c1=O	CYP2C19 inhib 56
CC1(C)NC(=O)N(CC(O)CN(Cc2ccccc2)Cc2ccccc2)C1=O (stereo unspecified)	CYP2C19 inhib 85
CN(Cc1ccccc1)C(=O)Cn1cccc1C(=O)c1ccccc1	CYP2C19 inhib 70 (no result: tolC growth inh)
COc1ccc(C2/C(=C(/O)c3ccccc3)C(=O)C(=O)N2CCN2CCOCC2)c(OC)c1 (stereo unspecified)	none
COc1ccc(-n2c(N)c(-c3nc4ccccc4n3C)sc2=S)cc1	none
CCCCN1CC(O)=C(c2nc3ccccc3s2)C1=N	CYP2C9 inhib 63.7
O=C(c1cnn2cccnc12)N1CCN(Cc2ccc3c(c2)OCO3)CC1	none
O=C1NC2(CCCCC2)C(=O)N1/N=C/c1ccc(O)cc1O	CYP2C9 activ 3.2 (no result: tolC growth inh)
CCOC(=O)c1[nH]c2ccc(Br)cc2c1NC(=O)CCN1CCN(C(=O)OCC)CC1	CYP2C9 inhib 76
CN(C)S(=O)(=O)Oc1cccc(C(=O)Nc2ccc(Cl)cc2)c1	CYP2C9 inhib 68 (no result: tolC growth inh)
CCOc1cc(S(=O)(=O)NC2CCCC2)ccc1Cl	none
CCOc1ccc(-c2nnn(CC(=O)c3ccc4c(c3)OCCO4)n2)cc1OCC	none
Cc1ccc(C(=O)N2CCN(Cc3ccc4c(c3)OCO4)CC2)o1	none (no result: tolC growth inh)
CCC(=O)N1CCN(c2ccc(NC(=O)COc3ccccc3Cl)cc2)CC1	CYP2C19 inhib 81, CYP2C9 inhib 71 (no result: tolC growth inh)
C=C(C)COc1ccc(-c2n[nH]c(C)c2Oc2ccccc2OC)c(O)c1	CYP2C19 inhib 81, CYP2C9 inhib 81, tolC growth inh 88
CN1CCN(c2ccc([N+](=O)[O-])c(-n3nc(-c4ccccc4)c4ccccc4c3=O)c2)CC1	none (no result: tolC growth inh)
CCOc1ccccc1NC(=O)CSCC(=O)Nc1ccccc1	CYP2C9 activ 2.6, CYP2C19 inhib 92.7 (no result: tolC growth inh)
CC1CCC(NC(=O)CN2CCCN(Cc3ccc(F)cc3Cl)C2=O)CC1 (stereo unspecified)	none
Cc1ccc(C2C(C=Nc3c(C)n(C)n(-c4ccccc4)c3=O)=C(c3ccccc3)Oc3ccccc32)cc1 (stereo unspecified)	none (no result: tolC growth inh)
COc1cc(OC)cc(C(=O)NCCOc2ccccc2)c1	CYP2C19 inhib 62 (no result: tolC growth inh)
O=C(c1ccco1)N1CCN(C2CCCC2)CC1	none
Cc1cccc(C)c1NC(=O)C1NC(=O)CC1c1ccccc1 (stereo unspecified)	none (no result: tolC growth inh)
NC(=O)c1cc(S(=O)(=O)NC2CCCCC2)co1	none
CCCCCn1c(N(C)Cc2ccccc2)nc2c1c(=O)[nH]c(=O)n2C	none
CC(NC(=O)NCCCn1ccnc1)(C(F)(F)F)C(F)(F)F	CYP2C19 inhib 91, CYP2C9 inhib 68
O=C1c2ccccc2C(=O)N1CSc1nnc2c3ccccc3n(CCc3ccccc3)c2n1	none (no result: tolC growth inh)
CCOC(=O)N1CCN(C(=O)Cn2nc(C)c3sc4ccccc4c3c2=O)CC1	none
COc1ccc(C(=O)CSc2nnc(-c3cc4ccccc4cc3O)n2Cc2ccco2)cc1	CYP2C9 inhib 80

Bioassay records deposited in PubChem by several laboratories.
